Source: ChEMBL document CHEMBL1121696, “Antimicrobial 3-methyleneflavanones” (1981)
Values after ≈ are worked out from the molar mass of the structure shown.

Experiments:
Candida albicans [1] = assay: Compound was tested for the antimicrobial activity against Candida albicans (ATCC 10231, NRRL Y-477); Range is 25 to >100; assay type: functional
Method in brief: (§1)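 Agar dilution MIC. Stocks and twofold serial dilutions in DMF or 50% aqueous DMF were mixed 1:100 into molten Eugon agar, giving final 100, 50, 25, 12.5, 6.2, 3.1 mcg/mL (further dilutions sometimes) and ≤1% DMF. Inocula came from 24 h Eugon agar slants at 32 °C, suspended at 10⁶ cells/mL and applied with a Steers replicator. MIC (lowest concentration inhibiting growth) was read after 24 h at 32 °C.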

Staphylococcus aureus [2] = assay: Antimicrobial activity against Staphylococcus aureus (ATCC 6538, NRRL B2747); Range is <3.1-6.2; assay type: functional; method in brief: as §1
Trichophyton benhamiae [3] = assay: Compound was tested for the antimicrobial activity against Trichophyton mentagrophytes (ATCC 4807); Range is 6.2-12.5; assay type: functional, Arthroderma benhamiae
Method in brief: (§2)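 Spores came from Eugon agar slants grown 1 week at 32 °C, suspended at 10⁶/mL in Eugon broth or saline, and applied by Steers replicator. The lowest inhibitory concentration was read after 48-72 h at 32 °C.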

Trichophyton benhamiae [4] = assay: Compound was tested for the antimicrobial activity against Trichophyton mentagrophytes (ATCC 4807); Range is 12.5-25; assay type: functional, Arthroderma benhamiae; method in brief: as §2
Candida albicans [5] = assay: Compound was tested for the antimicrobial activity against Candida albicans (ATCC 10231, NRRL Y-477); Range is 100 to >100; assay type: functional; method in brief: as §1
Aspergillus niger = assay: Antimicrobial activity against Aspergillus niger (ATCC 16404); assay type: functional; method in brief: as §2
Candida albicans [6] = assay: Antimicrobial activity against Candida albicans (ATCC 10231, NRRL Y-477); assay type: functional; method in brief: as §1
Enterococcus faecalis [7] = assay: Antimicrobial activity against Streptococcus faecalis (ATCC 10541); assay type: functional; method in brief: as §1
Staphylococcus aureus [8] = assay: Antimicrobial activity against Staphylococcus aureus (ATCC 6538, NRRL B2747); assay type: functional; method in brief: as §1
Trichophyton benhamiae [9] = assay: Compound was tested for the antimicrobial activity against Trichophyton mentagrophytes (ATCC 4807); Range is 100 to >100; assay type: functional, Arthroderma benhamiae; method in brief: as §2
Candida albicans [10] = assay: Compound was tested for the antimicrobial activity against Candida albicans (ATCC 10231, NRRL Y-477); Range is 50 to >100; assay type: functional; method in brief: as §1
Trichophyton benhamiae [11] = assay: Compound was tested for the antimicrobial activity against Trichophyton mentagrophytes (ATCC 4807); Range is <3.1-6.2; assay type: functional, Arthroderma benhamiae; method in brief: as §2
Trichophyton benhamiae [12] = assay: Compound was tested for the antimicrobial activity against Trichophyton mentagrophytes (ATCC 4807); Range is 6.2-25; assay type: functional, Arthroderma benhamiae; method in brief: as §2
Candida albicans [13] = assay: Compound was tested for the antimicrobial activity against Candida albicans (ATCC 10231, NRRL Y-477); Range is 50-100; assay type: functional; method in brief: as §1
Trichophyton benhamiae [14] = assay: Compound was tested for the antimicrobial activity against Trichophyton mentagrophytes (ATCC 4807); Range is 25-50; assay type: functional, Arthroderma benhamiae; method in brief: as §2
Bacillus subtilis = assay: Compound was tested for its antimicrobial activity against Bacillus subtilis (ATCC 6633); assay type: functional; method in brief: as §1
Cutibacterium acnes = assay: Compound was tested for its antimicrobial activity against Propionibacterium acnes (ATCC 6919); assay type: functional
Method in brief: (§3)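 Anaerobic bacteria were grown 72 h at 32 °C in fluid thioglycollate medium and used undiluted to inoculate, by Steers replicator, Eugon agar containing serial twofold compound dilutions made in DMF or 50% aqueous DMF (final 100 to 3.1 mcg/mL, ≤1% DMF). MIC was read after 72 h of anaerobic incubation (Gas-Pak jar) at 37 °C.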

Enterococcus faecalis [15] = assay: Compound was tested for its antimicrobial activity against Streptococcus faecalis (ATCC 10541); assay type: functional; method in brief: as §1
[16] = system: Staphylococcus epidermidis; assay: Compound was tested for its antimicrobial activity against Staphylococcus epidermidis (ATCC 12228); assay type: functional; method in brief: as §1
Staphylococcus aureus [17] = assay: Compound was tested for its antimicrobial activity against Staphylococcus aureus (ATCC 151); assay type: functional; method in brief: as §1
Staphylococcus aureus [18] = assay: Compound was tested for its antimicrobial activity against Staphylococcus aureus (NRRL B2747); assay type: functional; method in brief: as §1
Staphylococcus aureus [19] = assay: Compound was tested for its antimicrobial activity against Staphylococcus aureus(9-195); assay type: functional; method in brief: as §1
Staphylococcus aureus [20] = assay: Compound was tested for its antimicrobial activity against Staphylococcus aureus(9-267); assay type: functional; method in brief: as §1
Staphylococcus aureus [21] = assay: Compound was tested for the antimicrobial activity against Staphylococcus aureus (ATCC 6538, NRRL B2747); Range is 0.25-0.5; assay type: functional; method in brief: as §1
Trichophyton benhamiae [22] = assay: Antimicrobial activity against Trichophyton mentagrophytes (ATCC 4807); assay type: functional, Arthroderma benhamiae; method in brief: as §2
Enterococcus = assay: Compound was tested for its antimicrobial activity against Enterococcus (9-25)
[23] = system: Clostridium acetobutylicum; assay: Compound was tested for its antimicrobial activity against Clostridium acetobutylicum (ATCC 824); assay type: functional; method in brief: as §3
[24] = Compound was tested for its antimicrobial activity against Sarcina subflava (ATCC 7468); assay type: functional; method in brief: as §1
Staphylococcus aureus [25] = assay: Compound was tested for its antimicrobial activity against Staphylococcus aureus (9-195); assay type: functional; method in brief: as §1
Staphylococcus aureus [26] = assay: Compound was tested for its antimicrobial activity against Staphylococcus aureus (9-267); assay type: functional; method in brief: as §1
Staphylococcus aureus [27] = assay: Compound was tested for its antimicrobial activity against Staphylococcus aureus (ATCC 6538); assay type: functional; method in brief: as §1

C=C1C(=O)c2ccc(OC)cc2OC1c1ccc(Cl)cc1 (stereo unspecified)
MIC (Candida albicans [1]): > 25 µg/mL | MIC (Staphylococcus aureus [2]): < 3.1 µg/mL | MIC (Trichophyton benhamiae [3]): 6.2 µg/mL (≈ 20.6 µM)

C=C1C(=O)c2ccccc2OC1(c1ccccc1)c1ccncc1 (stereo unspecified)
MIC (Trichophyton benhamiae [4]): 12.5 µg/mL (≈ 39.9 µM) | MIC (Candida albicans [5]): > 100 µg/mL

C=C1C(=O)c2cc(Br)ccc2OC1c1ccccc1 (stereo unspecified)
MIC (Aspergillus niger): > 100 µg/mL | MIC (Candida albicans [6]): > 100 µg/mL | MIC (Enterococcus faecalis [7]): > 100 µg/mL | MIC (Staphylococcus aureus [8]): 50 µg/mL (≈ 159 µM) | MIC (Trichophyton benhamiae [9]): > 100 µg/mL

C=C1C(=O)c2ccccc2OC1c1ccc(OC)cc1 (stereo unspecified)
MIC (Candida albicans [10]): > 50 µg/mL | MIC (Trichophyton benhamiae [4]): 12.5 µg/mL (≈ 46.9 µM)

C=C1C(=O)c2ccccc2OC1c1ccc(C)cc1 (stereo unspecified)
MIC (Trichophyton benhamiae [11]): < 3.1 µg/mL

C=C1C(=O)c2ccccc2OC1(c1ccccc1)c1cccs1 (stereo unspecified)
MIC (Trichophyton benhamiae [12]): 6.2 µg/mL (≈ 19.5 µM)

C=C1C(=O)c2ccccc2OC1c1cccc2ccccc12 (stereo unspecified)
MIC (Aspergillus niger): > 100 µg/mL | MIC (Candida albicans [10]): > 50 µg/mL | MIC (Enterococcus faecalis [7]): 50 µg/mL (≈ 175 µM) | MIC (Staphylococcus aureus [2]): < 3.1 µg/mL | MIC (Trichophyton benhamiae [3]): 6.2 µg/mL (≈ 21.7 µM)

C=C1C(=O)c2ccccc2OC1(C)C
MIC (Aspergillus niger): > 100 µg/mL | MIC (Candida albicans [13]): 50 µg/mL (≈ 266 µM) | MIC (Enterococcus faecalis [7]): > 100 µg/mL | MIC (Staphylococcus aureus [8]): > 100 µg/mL | MIC (Trichophyton benhamiae [14]): 25 µg/mL (≈ 133 µM)

C=C1C(=O)c2ccccc2OC1(c1ccccc1)c1ccccc1
MIC (Bacillus subtilis): 0.25 µg/mL (≈ 0.8 µM) | MIC (Cutibacterium acnes): 3.1 µg/mL (≈ 9.92 µM) | MIC (Enterococcus faecalis [15]): 1 µg/mL (≈ 3.2 µM) | MIC (Enterococcus faecalis [7]): 0.78 µg/mL (≈ 2.5 µM) | MIC [16]: 0.25 µg/mL (≈ 0.8 µM) | MIC (Staphylococcus aureus [17]): 0.25 µg/mL (≈ 0.8 µM) | MIC (Staphylococcus aureus [18]): 0.5 µg/mL (≈ 1.6 µM) | MIC (Staphylococcus aureus [19]): 0.5 µg/mL (≈ 1.6 µM) | MIC (Staphylococcus aureus [20]): 0.5 µg/mL (≈ 1.6 µM) | MIC (Staphylococcus aureus [21]): 0.25 µg/mL (≈ 0.8 µM) | MIC (Trichophyton benhamiae [22]): > 100 µg/mL | MIC (Enterococcus): 1 µg/mL (≈ 3.2 µM)

Oc1c(I)cc(Cl)c2cccnc12 [CLIOQUINOL]
MIC (Bacillus subtilis): 6.2 µg/mL (≈ 20.3 µM) | MIC [23]: < 6.2 µg/mL | MIC (Cutibacterium acnes): 25 µg/mL (≈ 81.8 µM) | MIC [24]: 3.1 µg/mL (≈ 10.1 µM) | MIC (Staphylococcus aureus [25]): 12.5 µg/mL (≈ 40.9 µM) | MIC (Enterococcus faecalis [15]): 12.5 µg/mL (≈ 40.9 µM) | MIC [16]: 12.5 µg/mL (≈ 40.9 µM) | MIC (Staphylococcus aureus [26]): 12.5 µg/mL (≈ 40.9 µM) | MIC (Staphylococcus aureus [17]): 3.1 µg/mL (≈ 10.1 µM) | MIC (Staphylococcus aureus [27]): 12.5 µg/mL (≈ 40.9 µM) | MIC (Staphylococcus aureus [18]): 12.5 µg/mL (≈ 40.9 µM) | MIC (Enterococcus): 25 µg/mL (≈ 81.8 µM)

C=C1C(=O)c2ccccc2OC1c1ccc2ccccc2c1 (stereo unspecified)
MIC (Aspergillus niger): > 100 µg/mL | MIC (Candida albicans [1]): > 25 µg/mL | MIC (Enterococcus faecalis [7]): 50 µg/mL (≈ 175 µM) | MIC (Staphylococcus aureus [2]): < 3.1 µg/mL | MIC (Trichophyton benhamiae [12]): 6.2 µg/mL (≈ 21.7 µM)

C=C1C(=O)c2ccccc2OC1c1ccc(N(C)C)cc1 (stereo unspecified)
MIC (Aspergillus niger): 100 µg/mL (≈ 358 µM) | MIC (Trichophyton benhamiae [4]): 12.5 µg/mL (≈ 44.7 µM)

C=C1C(=O)c2cc(C)ccc2OC1c1ccccc1 (stereo unspecified)
MIC (Trichophyton benhamiae [22]): 6.2 µg/mL (≈ 24.8 µM)

C=C(CC)C(=O)c1ccc(OCC(=O)O)c(Cl)c1Cl [ETHACRYNIC ACID]
MIC (Aspergillus niger): > 100 µg/mL | MIC (Candida albicans [6]): > 100 µg/mL | MIC (Enterococcus faecalis [7]): > 100 µg/mL | MIC (Staphylococcus aureus [8]): > 100 µg/mL | MIC (Trichophyton benhamiae [22]): > 100 µg/mL
